Results on 48 sequences are retold here after the EternaBench riboswitch data.

The series has as its system MS2 coat protein. The series can be described thus: apparent Kd, MS2 coat protein; higher = weaker binding; RNA-MaP array; FMN 200 µM where present. The gist of the method: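 Green signal from SNAP-549-labelled MS2 coat protein was normalised to red-channel RNA signal and to the median Fmax of control clusters. The protein was titrated from 0.7 or 1.5 nM, doubling to 3 µM, without and then with constant ligand, over designs transcribed by stalled E. coli RNA polymerase on Illumina sequencing-chip clusters, in 100 mM Tris-HCl pH 7.5, 80 mM KCl, 4 mM MgCl2, BSA, DTT, yeast tRNA and Tween-20. The apparent Kd is the median of filtered per-cluster binding-curve fits.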

The mark [1] stands for this setting: designed as: OFF switch for flavin mononucleotide, no ligand.
[2] abbreviates: ligand present: flavin mononucleotide, designed as: OFF switch for flavin mononucleotide.
The mark [3] stands for this setting: designed as: ON switch for flavin mononucleotide, no ligand.
Where [4] appears, read: ligand present: flavin mononucleotide, designed as: ON switch for flavin mononucleotide.

Turning to “ACAACUAAGCAGAAGGCAGUCAUAGCAUUCGUCAUGUAGACAUGAGGAUCACCCAUGUAUAGUGCUGAGGAUAUGCUUGGUUAG”, the “apparent Kd” value came out at 0.0113 µM under setting [1] and 0.00947 µM under setting [2].
The matching figures for “AACUGACGACGUCAGUUGCGUAGGCAGGAUAUACAUGAGGAUCACCCAUGUGCAUGAUGCUACGAGUAGAAGGGCCGAGGCGAU”: 0.00615 µM and 0.0112 µM.
The matching figures for “GGAUAGGACAGAGGAUAUACAGAUAGGAUCUACUAUCAAACAAUCCUCACAUGAGGAUCACCCAUGUAGAAGGCUGUCCUAUCG”: 0.103 µM and 0.688 µM.
For “GAAGCACGCAUUAACAUGAGGAUCACCCAUGUCAAAAGACGUGAGGAUAUGGAUCUGAAGAAGAUCCAGAAGGCACUGUGCUAA”, the “apparent Kd” value by setting is: under setting [3], 0.00739 µM; under setting [4], 0.00559 µM.
Take “AAAAAGUGAGGAUAUACAUGAGGAUCACCCAUGUAAUAAAAAAAAAGGGUGGAAGAAAGUAGAAGGCACCAAAA”: the “apparent Kd” value under setting [1] stood at 0.0624 µM and the “apparent Kd” value under setting [2] came to 0.356 µM.
With “UGGAUGGUAUGAGGAUAUGCGCGUGAAACGCGCGCAGAAGGCAUGUCAAUAGACAUGAGGAUCACCCAUGUAUUAUCCAUCCAA”, the “apparent Kd” value under setting [3] was found to be 0.258 µM and the “apparent Kd” value under setting [4] was found to be 0.0158 µM.
With “AGCGGCGCAGACCACCGCAAAACCAGAAGGACAUGAGGAUCACCCAUGUAACAAAACAGGGCGAUGUAGGAUAUGGCAAACCCA”, the “apparent Kd” value was found to be 0.0163 µM under setting [1] and 0.0187 µM under setting [2].
In the case of “GAGUGGAAGGCCGCUACAUGAGGAUCACCCAUGUGCUAAGCACAGGAUAUCGCGCGGACCCGGCGCGAGAAGGGUGACGGCCUG”, the “apparent Kd” value by setting is: under setting [3], 0.463 µM; under setting [4], 0.268 µM.
“UCUUAAUUGAUCCUAUUUACCAACAUGAGGAUCACCCAUGUGCAGGAUAUGCUAAAGAUAGAUAAGCAGAAGGGCAUUUACCGC”: the “apparent Kd” value is 0.213 µM under setting [1] and 0.484 µM under setting [2].
In the case of “UGUACAUUAUUAAGUAAUUAGGCGAAGGAUAUAUAACAUGAGGAUCACCCAUGUACUAAGUUGAAGUAGAAGGUUGAGCAUUUC”, the “apparent Kd” value by setting is: under setting [3], 0.019 µM; under setting [4], 0.0157 µM.
In the case of “UCGGCGCGAGGAUAUGCGGUUGCUUGGUAGGGUCGGAGCGUACAUGAGGAUCACCCAUGUAGAAGGCGCGCCGC”, the “apparent Kd” value reads like this: under setting [1], 0.0188 µM; under setting [2], 0.025 µM.
The matching figures for “GGGUCACAUGAGGAUCACCCAUGUGAGGAUAUGAUACUAUGUACUUCGGUACAUAGUAUCAGAAGGCACAUCCC”: 0.0192 µM and 0.0357 µM.
“AGAUGACAAAGUCAUCUCGCUCUGACAUGAGGAUCACCCAUGUAGGAUAUAUUACUCAAAGAGUAAUAGAAGGACAUGUGUCUG”: the “apparent Kd” value came out at 0.0363 µM under setting [1] and 0.115 µM under setting [2].
For “ACAUGAGGAUCACCCAUGUAUUACAUGGUUAUGUUUAUUAACAGAAGGCGAAAUUACCACUGUUUCGAGGAUAUGUAUUCUAUA”, the “apparent Kd” value was found to be 0.0655 µM under setting [1] and 0.063 µM under setting [2].
Taken in the same sequence, the figures for “GUUUUGGUAGGAUAUACAUGAGGAUCACCCAUGUCCCACCCGUUACCUAUGACCAUAUGUAGAAGGACCAUUUG” were 0.0222 µM and 0.0282 µM.
For “UGUCGGAGCAGAGGAUAUAUACAUGAGGAUCACCCAUGUAAAUGAAUGAGCUGGAAACAGCAUGUAUAGAAGGCUGCUCCGACA”, the “apparent Kd” value under setting [1] stood at 0.118 µM and the “apparent Kd” value under setting [2] was 0.298 µM.
Regarding “UGUGUUAUCGGAGGAUAUCGAUAUCAAACAUGAGGAUCACCCAUGUUGAGGAUCACCCAUGUCCACGAGAAGGCCGGCGUACUC”, the “apparent Kd” value reads like this: under setting [3], 0.0238 µM; under setting [4], 0.0241 µM.
Take “GAGUGACAUGAGGAUCACCCAUGUGAGGAUAUCGGACGGACCAAAUUAACAUCCGCCGCGAGAAGGCACAUCGG”: the “apparent Kd” value under setting [1] came out at 0.0787 µM and the “apparent Kd” value under setting [2] is 0.0245 µM.
In the case of “UGACCCAUGACAUGAGAUGACAUGAGGAUCACCCAUGUUUACAAGGAUAUGUUGGUCAAAGGUCGGCAGAAGGUGUAAUGGGAU”, the “apparent Kd” value is, setting by setting: under setting [1], 0.049 µM; under setting [2], 0.128 µM.
On to “AAGCGAAAGCUAAAAUAUCUAUCAGAGGAUAUUUAUGAUACAUGAGGAUCACCCAUGUGACACUGGGAGAAGGCUGAUAGAUAA”, for which the “apparent Kd” value runs as follows: under setting [3], 0.0192 µM; under setting [4], 0.0075 µM.
For the sequence “UUUUAACAUGAGGAUCACCCAUGUGAGGAUAUCGAAAUUUAUAUUUAUAUUAAUAAUACGAGAAGGCACAUUUU”, the “apparent Kd” value under setting [1] is 0.063 µM and the “apparent Kd” value under setting [2] is 0.0869 µM.
For “AUGGACGUCGUAGGAUAUGUAGGAUUCUCCUACAUGAGGAUCACCCAUGUUGACGUGGAGGACGGACAGAAGGACGGUGUCCAU”, the “apparent Kd” value was 0.00722 µM under setting [3] and 0.0048 µM under setting [4].
As to “UAGGACUACGUAGGAUAUGUAGUUGAUUUCUACAUGAGGAUCACCCAUGUUUGCAUUUUAUUAGGACAGAAGGACGUGGUAAAU”, the “apparent Kd” value by setting is: under setting [3], 0.0161 µM; under setting [4], 0.00736 µM.
For the sequence “AAUUCGUUCUAGAAGGUGCAUUUUUUAAACAUGCAAGGAUAUAGACAUGAGGAUCACCCAUGUCUAUGAGACAUCGGCCUCCUG”, the “apparent Kd” value under setting [1] was found to be 0.0063 µM and the “apparent Kd” value under setting [2] was determined as 0.0133 µM.
With “GUCAGCUCGUCAGGAUAUACAUGAGGAUCACCCAUGUGAUCAAUAGCAGCUUCGGCUGCAUUAAUGUAGAAGGGACGAGCUGAU”, the “apparent Kd” value reads like this: under setting [1], 0.267 µM; under setting [2], 0.0692 µM.
The matching figures for “GUAUACGAUGAGGAUAUAUGAUAUCAAAGCAUCAUAGAAGGCAUCACAUGAGGAUCACCCAUGUGAUCUUCUAG”: 0.0157 µM and 0.0526 µM.
For the sequence “GGACGUCACAUGAACAUGAGGAUCACCCAUGUAAAUUCUCAUGAGGAUAUGGAUCCUAAUUGGAUCCAGAAGGCAUGGACGUCC”, the “apparent Kd” value is, setting by setting: under setting [3], 0.96 µM; under setting [4], 0.373 µM.
For the sequence “GCAGAGCCUGACAUGAGGAUCACCCAUGUUAGAUUGUUAUGUCAGGAUAUUGUCUAGCAACUAGACAAGAAGGGAUGCUCUGCG”, the “apparent Kd” value reads like this: under setting [3], 0.341 µM; under setting [4], 0.0278 µM.
With “UACAUGAGGAUCACCCAUGUUAACAUGGAGUUGUUAUAUCUGAGAAGGGUAAUAUUACAUUAAGUACAGGAUAUCAAUGAUGUU”, the “apparent Kd” value runs as follows: under setting [1], 0.0452 µM; under setting [2], 0.0184 µM.
Turning to “AUCCUGCGAGGAUAUACAUAGUGACGUCUGUUUGGUCUUAAACAUGAGGAUCACCCAUGUAGAAGGUGCGUCAC”, the “apparent Kd” value is, setting by setting: under setting [1], 0.0158 µM; under setting [2], 0.0195 µM.
Taken in the same sequence, the figures for “GGAUCUGAAACAGAUCCAAUACGAACAUGAGGAUCACCCAUGUAGGAUAUGCUACUCAAAGAGUAGCAGAAGGACAUGUGUCUU” were 0.0243 µM and 0.147 µM.
The matching figures for “GGCUAGUGAGGAUAUACGUGCAGUCCUCAGUCGCCAGUCGGACAUGAGGAUCACCCAUGUAGAAGGUAUCGGCA”: 0.0358 µM and 0.0389 µM.
Consider “GGUCCAUUAUGAGGAUAUGGCACCUUAUUGGUGCCAGAAGGCAUAUGUCUUCACAUGAGGAUCACCCAUGUAAUAAAUUGGACC”, for which the “apparent Kd” value is, setting by setting: under setting [3], 0.0174 µM; under setting [4], 0.0195 µM.
Take “GUGUAGAUAGGAUAUACGAGAGUCUAGCGAAGCUAGAUUCUACAUGAGGAUCACCCAUGUAGAAGGGUCUACAC”: the “apparent Kd” value by setting is: under setting [1], 0.0165 µM; under setting [2], 0.0192 µM.
For the sequence “GAGUGGAGGAGAGGAUAUACAAUGAUAAUCACUGUAGAAGGUUCUAACAUGAGGAUCACCCAUGUAGGACUAUUCCUGAGAGUU”, the “apparent Kd” value is, setting by setting: under setting [3], 0.0129 µM; under setting [4], 0.0103 µM.
For the sequence “CUUUAGUGAGGAUAUGUGGCUUCGAUCGUGAGAUCGAGGCUACAGAAGGCACAUGAGGAUCACCCAUGUUCCUG”, the “apparent Kd” value is 0.0157 µM under setting [1] and 0.0485 µM under setting [2].
Consider “AAUUUACAGCGAGGAUAUACAUGAGGAUCACCCAUGUAAUCAUAUGAUAUUUUUUUUGUAUGAGUGUAGAAGGCGCAAAUAAAA”, for which the “apparent Kd” value was found to be 0.0102 µM under setting [1] and 0.00961 µM under setting [2].
Take “GGAGGACAUGAGGAUCACCCAUGUGGAUGGGCGCUAGGAUAUGCGAGAGGAGGGAGUGGAGCAGAAGGAGUGGGUU”: the “apparent Kd” value under setting [3] stood at 0.0656 µM and the “apparent Kd” value under setting [4] is 0.0575 µM.
For the sequence “CGCAACAUGAGGAUCACCCAUGUUCGCGGGCAAUUUUAGUGCAGAAGGGACAACGAAACGUAGGGUCAGGAUAUGCAUGUGCGC”, the “apparent Kd” value under setting [3] came out at 0.00526 µM and the “apparent Kd” value under setting [4] was determined as 0.00517 µM.
With “UCUUACUGAGGAUAUACUUAGAUUUACAUGAGGAUCACCCAUGUUCCUCUAUGUAUAUAUGUAGAAGGCAGAAGUU”, the “apparent Kd” value amounted to 0.0254 µM under setting [1] and 0.158 µM under setting [2].
The matching figures for “CGGGAUUCCUGAGGAUAUGGAGCUGUCUACCUGGGCGACAUGAGGAUCACCCAUGUAGAACGCCUCCAGAAGGCAGCGAGAUUG”: 0.0273 µM and 0.0238 µM.
As to “AGUUAUUCAGGAUAUGGUGUGUUAUACAUGAGGAUCACCCAUGUAGAUCCUGGUUAGGCCUCAGAAGGGAAUGUUC”, the “apparent Kd” value by setting is: under setting [1], 0.182 µM; under setting [2], 0.183 µM.
In the case of “UUAUUAAGUGUGAGGAUAUGCUGGUCCUUGGAUCAGCAGAAGGCACAUGAGGAUCACCCAUGUACAAUAUUUUA”, the “apparent Kd” value under setting [1] was found to be 0.039 µM and the “apparent Kd” value under setting [2] came out at 0.23 µM.
Taken in the same sequence, the figures for “GACGUUGGAGGAUAUACACGAGUGCUCAGUUGGCCCGGUCGACAUGAGGAUCACCCAUGUAGAAGGCCGACACU” were 0.0176 µM and 0.0228 µM.
As to “UCAUGCAUAGCGAUAUGAUCGAGAGAUCAUGUCGCUAAAUUUAGAAGGACAUGAGGAUCACCCAUGUAGGAUAUGGGAGCAUGU”, the “apparent Kd” value under setting [3] worked out at 0.535 µM and the “apparent Kd” value under setting [4] is 0.0632 µM.
On to “GUGGUGCAUAUACGUGGAGGUACAUGAGGAUCACCCAUGUAAGAGGAUAUGCGGAUACUAGCUCAGCAGAAGGCUUACAAAUGA”, for which the “apparent Kd” value is, setting by setting: under setting [1], 0.0131 µM; under setting [2], 0.0515 µM.
For the sequence “GCAGCUCCUGACAUGAGGAUCACCCAUGUUUAAUUAUUAAAUCAGGAUAUCCUCUCGAAACGAGAGGAGAAGGGAUAAGCUGCU”, the “apparent Kd” value stood at 0.00483 µM under setting [3] and 0.00533 µM under setting [4].
With “UUUAUUUAGGCAGGAUAUACAUGUAUAUAUAUUUCUUUAUAUAUUAUUACAUGAGGAUCACCCAUGUAGAAGGGCCUUAUUAUA”, the “apparent Kd” value runs as follows: under setting [1], 0.0693 µM; under setting [2], 0.0889 µM.

The apparent Kd is a dissociation constant that holds for the conditions of the assay.
